Test results published in PubChem BioAssay AID588621 (Sanford-Burnham Center for Chemical Genomics, 2011).
About 890 (0.25%) of roughly 360,000 compounds were called active.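 How the source made its calls: active means inhibition at 20 µM, scaled per plate between control wells, above about 37% (limit read from the data); inactive means the rest.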 Only a selection was taken, and actives are over-represented in it overall.

Each molecule was assayed against Tyrosine-protein phosphatase non-receptor type 5 (Homo sapiens) (UniProt P54829) (assay: inhibition of human PTPN5 enzyme activity – biochemical, fluorescence intensity, uHTS, primary screen (AID 588621;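 further: 0% = DMSO with enzyme and substrate and 100% = substrate only without enzyme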)). Settings: recombinant STEP, OMFP fluorogenic substrate, at 20 µM, stronger effect = higher value.
Method in brief: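 material = STEP tyrosine phosphatase | reagent = fluorogenic phosphatase substrate OMFP at 25 µM final | doses = single compound dose of 20 µM, 1% DMSO final | schedule = 20 min reaction, room temperature, in the dark | measured by = fluorescence, 480/540 nm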

Chain of Tyrosine-protein phosphatase non-receptor type 5 (Homo sapiens) (P54829 whole entry, looked up): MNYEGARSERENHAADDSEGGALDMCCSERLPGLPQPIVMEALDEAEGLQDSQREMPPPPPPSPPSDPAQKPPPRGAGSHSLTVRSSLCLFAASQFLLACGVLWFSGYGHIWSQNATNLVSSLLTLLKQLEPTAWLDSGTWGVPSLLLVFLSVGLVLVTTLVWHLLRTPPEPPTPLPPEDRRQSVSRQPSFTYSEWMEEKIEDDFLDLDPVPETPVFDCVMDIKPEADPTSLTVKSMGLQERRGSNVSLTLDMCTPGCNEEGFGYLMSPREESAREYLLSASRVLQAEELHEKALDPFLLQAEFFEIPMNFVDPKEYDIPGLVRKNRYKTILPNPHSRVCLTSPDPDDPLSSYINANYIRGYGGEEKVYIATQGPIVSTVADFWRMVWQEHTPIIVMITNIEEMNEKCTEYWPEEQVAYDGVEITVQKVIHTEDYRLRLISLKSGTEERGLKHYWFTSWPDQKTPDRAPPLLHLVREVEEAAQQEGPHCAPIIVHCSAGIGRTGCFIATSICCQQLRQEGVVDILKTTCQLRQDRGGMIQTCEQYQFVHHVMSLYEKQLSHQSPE

inhibition, active:
Cc1cccc(-n2c(N)c(C(=O)N3CCN(C)CC3)sc2=S)c1 90.4%, Nc1c(Cl)cc(-c2csc(N3CCCC3c3nc4cc(Cl)c(Cl)cc4n3CCOCCO)n2)cc1Cl (stereo not given) 36.9%, OCCN1CCN(C(=S)c2ccc(-c3ccccc3)cc2)CC1 92.5%, Cn1c2ccccc2c(=O)c2c(=O)n(Cc3ccco3)c(COc3ccccc3)nc21 70.7%, O=C(COc1cccc(F)c1)Oc1ccc(C(=O)c2ccccc2)cc1 89.8%, Cc1ccccc1CC1(CO)CCCN(C(=O)c2cc(-c3ccccc3)no2)C1 (stereo not given) 120%, Cc1ccc(-c2nnc(-c3ccc(NC(=O)c4cccs4)cc3)o2)cc1 54.4%, CCCS(=O)(=O)N1CCCC(C(=O)NCc2ccco2)C1 (stereo not given) 53.8%, COc1ccc(/C=N/Nc2ccccc2C(=O)O)cc1 42.5%, O=C(N/N=C/c1coc2ccccc2c1=O)c1cc2ccccc2o1 43.4%, CC(=NNC(=S)N1CCCCCC1)c1ccccn1 54.5%, Cc1ccc(CNC(=O)CSc2nnc3c(n2)[nH]c2ccc(F)cc23)cc1 96.1%, Cc1c(CCC(=O)O)c(=O)oc2c(C)c(OCc3ccccc3Cl)ccc12 98.9%, O=c1ccc2c(-c3ccccc3S(=O)(=O)O)c3ccc(O)c(O)c3oc-2c1O 96.8%, N#Cc1ccc(C(=O)Nc2cccc3cccnc23)c(F)c1 97.4%

inhibition, inactive:
CCCCc1nccn1CCn1ccnc1CCCC 1.5%, Cc1ccnc(N2CCN(C(=O)CSc3nc4ccccc4nc3N3CCCCC3)CC2)c1 7.7%, O=C(COC(=O)/C=C/c1ccc(Br)o1)Nc1cccc(S(=O)(=O)N2CCOCC2)c1 2.1%, O=C(N/N=C\c1cccc(Br)c1)c1ccccc1-n1cccc1 -2.3%, O=C(NCc1ccco1)C1CCCN(S(=O)(=O)c2cnc[nH]2)C1 (stereo not given) -0.7%, CN1CCN(C(=O)c2ccccc2NC(=O)COc2ccccc2Cl)CC1 -2.4%, Cc1ccccc1NC(=O)C(C)OC(=O)CCC(=O)N(CC(C)C)c1c(N)n(CC(C)C)c(=O)[nH]c1=O (stereo not given) -1.1%, COc1cc(/C=N/NC(=O)c2cccnc2)ccc1OC(=O)c1cccc(Br)c1 1.7%, Cc1[nH]c2ccccc2c1C(=O)C(=O)NCc1nnnn1-c1cccc(F)c1 0.6%, CNc1[nH]ncc1[N+](=O)[O-] -1.1%, COc1ccc(/C=N/NC(=O)Cn2cc(C(F)(F)F)ccc2=O)cc1 -2.6%, CCOc1ccc(N(CC(=O)NCC2CCCO2)S(=O)(=O)c2ccc(C)cc2)cc1 (stereo not given) 0.9%, CCOCCCNc1c(CC)c(C)c(C#N)c2nc3ccccc3n12 -1%, C=CCO/N=C(\C)c1c(O)c(C)c(-c2ccccc2)n(-c2ccccc2)c1=O 6.7%, Cc1ccc(C(=O)N(CC(=O)NC2CCCC2)c2ccc(F)cc2)s1 -0.9%, CCOc1nnc(C)c2c(C)n(-c3cccc(Cl)c3)nc12 -2.6%, Cc1ccc(S(=O)(=O)N2CCN(C(=O)CCC(=O)NC3CCCc4ccccc43)CC2)cc1 (stereo not given) -4.5%, S=C(NCCCc1ccccc1)Nc1ccc(Br)cc1 1.3%, CNc1cncc(-c2ccc(NS(C)(=O)=O)cc2)n1 4.2%, Oc1ccccc1C=NC1CCCCC1N=Cc1ccccc1O (stereo not given) 2.7%, CCOc1ccc(C(CC(=O)O)n2cnnn2)cc1OC (stereo not given) -2.9%, COc1ccc(/C=N/NC(=O)C(C)N(c2ccc(OC)cc2)S(C)(=O)=O)cc1 (stereo not given) 2.2%, O=S(=O)(NCC1CN(S(=O)(=O)c2ccc3c(c2)OCCO3)C1)c1c(F)cccc1F -0.5%, COc1ccc(NC(=O)c2ccco2)cc1NC(=O)c1ccc(C#N)cc1F -1.6%, Cc1ccc(-n2c(C)nnc2SCC(=O)NC2CC2)cc1 0.1%, CCNC(=O)C1CCCN(C(=O)c2cc(F)ccc2C)CC1 (stereo not given) 1%, CN(C)Cc1c(O)ccc2c(=O)c(-c3ccccc3Cl)coc12 0.4%, CCOC(=O)C1=C(O)/C(=C/c2ccc(OCC(=O)Nc3ccc(C)cc3)cc2)N=C1C 14.9%, COc1ccc(S(=O)(=O)NC(C)C(=O)NCc2ccncc2)cc1Cl (stereo not given) -1.3%, O=C1c2ccccc2C(=O)N1CCC(O)C[N+](=O)[O-] (stereo not given) 3.3%, Cn1ncc(Br)c1C(=O)NC1CCCC1 -1.6%, O=C(NCc1ccc(F)cc1)c1cc(C2CCCCN2C(=O)c2ccccn2)on1 (stereo not given) -0.8%, CCN(C(=O)COc1ccc(C(=O)c2ccccc2)cc1)c1ccccc1 -1.7%, CCc1cccc(NC(=S)N(CCN(C)C)C2CCN(C(C)C)CC2)c1 4.4%, COc1ccc(C2COC(=O)C2=N)c(NC(=O)c2ccccc2)c1 (stereo not given) 1.3%, COc1ccc2c(c1)CCc1c(C(=O)N3CCc4ccccc4C3)noc1-2 -1%, Cc1cc(-c2nnc(SCC(=O)Nc3ccc(F)cc3)n2N)n[nH]1 -1.1%, C=CCc1ccccc1OCC(O)CN1CCN(CCO)CC1 (stereo not given) -0.9%, COc1cccc(COC(=O)C2CCN(S(=O)(=O)c3cccs3)CC2)c1OC 1.4%, Cc1ccc(F)cc1NC(=O)N1CCCN(c2ccc(C(F)(F)F)cn2)CC1 -0.3%, COc1ccc2[nH]c3nc(SCC(=O)NC4CC4)nnc3c2c1 -4.6%, CCCc1nc(-c2cc3cc(C)ccc3[nH]c2=O)no1 3.2%, Cc1c(/C=N\NC(=O)c2cc3ccccc3o2)c2ccccc2n1C -0.5%, CCc1nc2oc3ccccc3c(=O)c2c(=O)n1Cc1ccc(OC)cc1 0.4%, COc1ccc(CCNC(=O)Nc2ccc3c(c2)c(=O)n(C)n3C)cc1OC 1.1%, Cc1ccc(-c2csc(N3CCN(c4cc5c(cc4Cl)nc(-c4ccncc4)n5CCOCCO)CC3)n2)cc1 2.3%, CCC(=O)c1cc2c(cc1NC(=O)c1cccs1)OCCO2 -2.5%, Cc1ccc(NC2=C(Cl)C(=O)OC2OC(=O)c2ccccc2C)cc1 (stereo not given) -1.2%, O=C(OCC(=O)N1CCN(C(=O)c2ccco2)CC1)c1ccccc1Cc1ccccc1 -3.5%, Cc1cccc(OCC(=O)NCCNC(=O)c2cccnc2)c1 0.6%, O=c1nc(N2CCOCC2)nc2n1CCO2 4.3%, C[C@H](CO)N1C[C@H](C)[C@H](CN(C)C(=O)c2ccncc2)OCc2ccccc2-c2c(n(C)c3ccccc23)C1=O 1.4%, C/C(O)=C\c1nc(=O)c2c(C)cc(C)nc2n1-c1ccccc1 1.8%, C/C(=N\Nc1ccccc1)c1cccs1 -1.1%, Cc1cc2nc(C)n(CCCNC(=O)Nc3ccccc3)c2cc1C -3.8%, CCn1c(/C=N/NC(=O)c2ccc(OC)cc2)nc2ccccc21 2.2%, COc1ccc(NS(=O)(=O)c2cccc3nsnc23)cc1Cl -1.2%, CCc1ccccc1NC(=O)CN1CCN(C(=O)c2cc(C3CC3)nn2-c2ccccc2)CC1 -3.2%, Nc1nonc1-n1nnc(C(=O)N/N=C/C2CCCCC2)c1-c1ccccc1 -0.5%, CC(C)(C)NC(=O)CSC(=Nc1ccccc1F)NC#N -0.7%, O=C(CCSCCc1ccccn1)Nc1nccs1 -2.2%, Cc1ccc(SCC2=NNC(=O)C2)cc1 0.5%, O=C(CSc1nnc(COc2ccc(Cl)cc2)n1Cc1ccco1)N1CCNC1=O -4.2%, O=C(c1cc2ccccc2s1)N1CCN(c2ccccn2)CC1 -0.1%, Cc1csc2nc(COC(=O)c3cccc(N(C)C)c3)cc(=O)n12 -2.7%, CCOc1ccc(NC(=O)c2ccc(NC(=O)CN3C(=O)C(=O)N(CC(C)C)C3=O)cc2)cc1 -3.1%, COc1ccc(CCNc2cc(C)nc3c(-c4ccc(Cl)cc4)c(C)nn23)cc1OC -0.7%, Cc1noc(C)c1CCC(=O)N1CCCC(CO)(Cc2ccccc2)C1 (stereo not given) -1.7%, O=C1OCCC1=COCCCCOC=C1CCOC1=O 0.1%, CC(C)(C)OC(=O)NCCCCCC(=O)N/N=C/c1coc2ccccc2c1=O -1.9%, Cc1ccc2nc(-c3ccc(NC(=O)c4cccnc4)cc3)oc2c1 0.4%, CCc1nc2c(OCCC3CCCCC3)cccn2c1N(C)C(=O)c1ccco1 4.5%, CN(C)c1ccc(CNC23CN4CN(CN(C4)C2)C3)cc1 -4.8%, O=C(COC(=O)COc1cccc(F)c1)NCC1CCCCC1 -3.8%, COCCCNC(=O)[C@H]1N2C(=O)c3ccccc3C2SC1(C)C (stereo not given in full) 0.9%, COc1cccc(NC(=O)CN(C)C(=O)CSC(=S)N2CCCC2)c1 -1.5%, O=C(CS(=O)(=O)Cc1ccccc1)Nc1cccnc1 -1.4%, COC(=O)C1=C(C)NC(=S)NC1c1ccc(OCC(=O)N2CC(C)OC(C)C2)c(OC)c1 (stereo not given) -3.9%, Cc1ccccc1CC1(CO)CCCN(Cc2ccc3c(c2)OCCO3)C1 (stereo not given) -4%, CCc1cc(-c2nnn(CCC3COCCO3)c2CC)ccc1-c1cn(Cc2ccc3ccccc3c2)nn1 (stereo not given) 2.9%
